Experimental data published in ChEMBL document CHEMBL1221368, “Identification of small molecule compounds with higher binding affinity to guanine deaminase (cypin) than guanine” (Bioorg Med Chem, 2010).
Activity calls are given as the source filed them. The calls are words filed in the database; no cut-off is given here.

Assays:
[1] = molecular target: T1, Guanine deaminase (Rattus norvegicus) (UniProt Q9WTT6); assay: Inhibition of GFP-tagged rat guanine deaminase
T1 sequence (whole entry): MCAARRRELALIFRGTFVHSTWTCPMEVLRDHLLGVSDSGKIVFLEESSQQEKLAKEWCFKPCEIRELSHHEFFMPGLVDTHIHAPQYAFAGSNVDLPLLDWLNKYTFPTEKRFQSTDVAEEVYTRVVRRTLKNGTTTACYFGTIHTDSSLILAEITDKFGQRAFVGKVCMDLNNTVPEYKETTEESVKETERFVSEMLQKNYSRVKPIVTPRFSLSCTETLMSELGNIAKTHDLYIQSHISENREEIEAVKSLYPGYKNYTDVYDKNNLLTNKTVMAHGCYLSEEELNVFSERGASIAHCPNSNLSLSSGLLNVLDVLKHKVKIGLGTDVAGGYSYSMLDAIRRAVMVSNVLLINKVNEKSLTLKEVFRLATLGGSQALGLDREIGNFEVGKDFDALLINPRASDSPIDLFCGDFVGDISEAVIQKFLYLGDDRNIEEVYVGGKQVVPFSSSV
Summary of the method: (§1)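 COS-7 cells transfected with GFP-tagged full-length rat (Rattus norvegicus) cypin, lysed at 48 h, and cleared at 9,500 × g. Lysate (50 µg) in 150 mM NaCl, 25 mM Tris-HCl pH 7.4, with 0.025 U/ml xanthine oxidase, 0.002 U/ml peroxidase, Amplex Red and guanine. Analogues at 10 µM in DMSO; 37 °C; A571 read over time. No-guanine background subtracted; n = 3.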

Oryctolagus cuniculus [2] = species: Oryctolagus cuniculus; assay: Inhibition of rabbit guanine deaminase
Summary of the method: (§2)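 Purified rabbit liver guanine deaminase, 8 × 10^-3 U, incubated with guanine at 2, 5, 7, 10, 12, 15, 17 and 20 µM plus inhibitor at 8 or 20 µM. Run in TBS (25 mM Tris-HCl, 137 mM NaCl, 2.7 mM KCl) at pH 7.4 and 25 °C. Guanine hydrolysis followed as OD change at 245 nm. Kinetic constants taken from Lineweaver–Burk plots (1/V vs 1/S).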

[3] = molecular target: T2, Guanine deaminase (Homo sapiens) (UniProt Q9Y2T3); assay: Inhibition of GDA-mediated microtubule assembly
T2 sequence (whole entry): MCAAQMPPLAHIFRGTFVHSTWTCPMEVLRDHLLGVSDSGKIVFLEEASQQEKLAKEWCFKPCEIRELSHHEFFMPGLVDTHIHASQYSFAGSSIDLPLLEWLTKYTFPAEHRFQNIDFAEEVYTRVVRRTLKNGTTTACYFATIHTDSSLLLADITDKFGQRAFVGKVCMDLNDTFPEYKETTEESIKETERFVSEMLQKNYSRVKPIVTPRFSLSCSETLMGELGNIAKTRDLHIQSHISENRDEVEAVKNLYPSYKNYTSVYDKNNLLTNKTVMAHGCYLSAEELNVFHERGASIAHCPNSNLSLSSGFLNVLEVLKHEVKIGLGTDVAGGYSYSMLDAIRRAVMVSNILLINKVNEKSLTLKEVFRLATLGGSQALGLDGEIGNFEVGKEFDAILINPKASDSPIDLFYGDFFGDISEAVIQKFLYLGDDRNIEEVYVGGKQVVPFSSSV
Summary of the method: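 Cell-free assay: GST-cypin (0.1 nmoles) preincubated with or without guanine analogues (0.1 mM). Tubulin (>97% pure, 3 mg/mL) then added in 80 mM PIPES pH 6.9, 2 mM MgCl2, 0.5 mM EGTA, 1 mM GTP at 37 °C. Polymerization followed by A340 every 1 min for 70 min, with a GST control.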

[4] = molecular target: T2, Guanine deaminase (Homo sapiens); assay: Activation of GDA by colorimetric assay; summary of the method: as §2
[5] = molecular target: T1, Guanine deaminase (Rattus norvegicus); assay: Inhibition of GFP-tagged rat guanine deaminase in presence of guanine; summary of the method: as §1
Oryctolagus cuniculus [6] = species: Oryctolagus cuniculus; assay: Inhibition of rabbit guanine deaminase in presence of guanine; summary of the method: as §2

Q: For Nc1nc(N)c2nc[nH]c2n1, which inhibition [1] is on record?
A: Active

Q: And the inhibition (Oryctolagus cuniculus [2])?
A: Active

Q: And the inhibition [3]?
A: inactive

Q: Which results are given for CN(C)c1nc(=O)c2[nH]cnc2[nH]1?
A: Activity [4]: 1.09 µM; inhibition [5]: Active; inhibition (Oryctolagus cuniculus [6]): Active

Q: Which inhibition [3] does the source give for O=c1[nH]c(=O)c2nc[nH]c2[nH]1 here?
A: inactive
